Legend:
[1] = biological target: cGMP-specific 3',5'-cyclic phosphodiesterase (Homo sapiens) (UniProt O76074); test: In vitro inhibition of PDE-V isolated from porcine pulmonary artery at 10 uM.; details: Sus scrofa, target entry is the homologue from another species
[2] = biological target: T1, Phosphodiesterase 4 (Homo sapiens, UniProt P27815+Q08499+Q07343+Q08493); test: In vitro inhibition of PDE-IV isolated from guinea pig ventricle at 10 uM.; assay type: protein assay; details: Cavia porcellus, target entry is the homologue from another species
[3] = biological target: T2, Phosphodiesterase 3 (Homo sapiens, UniProt Q14432+Q13370); test: Percentage inhibition against PDE-III (phosphodiesterase III) in guinea pig ventricle at 10 uM; assay type: protein assay; details: Cavia porcellus, target entry is the homologue from another species
[4] = tested on: cGMP-specific 3',5'-cyclic phosphodiesterase (Sus scrofa); test: In vitro inhibition of PDE-V isolated from porcine pulmonary artery at 100 uM.
[5] = biological target: T1, Phosphodiesterase 4; test: In vitro inhibition of PDE-IV isolated from guinea pig ventricle.; assay type: protein assay, Cavia porcellus; details: target entry is the homologue from another species
In short: (§1)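 PDE III and PDE IV were each prepared from guinea pig ventricle by anion-exchange chromatography. Activity was measured by the boronate column method with 1 μM cAMP as substrate.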

[6] = biological target: T2, Phosphodiesterase 3; test: Percent inhibition of PDE 3 (phosphodiesterase III) from guinea pig ventricle at 10 uM (or 100 uM); assay type: protein assay; details: Cavia porcellus, target entry is the homologue from another species
[7] = biological target: T2, Phosphodiesterase 3; test: Effective dose against PDE-III for increase in contractility following administration to anaesthetised dogs; details: Canis lupus familiaris; target entry is the homologue from another species
[8] = biological target: T1, Phosphodiesterase 4; test: In vitro inhibition of PDE-IV isolated from guinea pig ventricle; Not determined.; assay type: protein assay; details: Cavia porcellus; target entry is the homologue from another species; concentration not given here; in short: as §1
[9] = biological target: T2, Phosphodiesterase 3; test: Inhibition of PDE 3 (phosphodiesterase III) from guinea pig ventricle; assay type: protein assay, Cavia porcellus; details: target entry is the homologue from another species; in short: as §1
[10] = biological target: T2, Phosphodiesterase 3; test: Relative positive inotropic activity (ED50) and PDE 3 inhibition (IC50); assay type: protein assay; details: Cavia porcellus
[11] = biological target: T1, Phosphodiesterase 4; test: In vitro inhibition of PDE-IV isolated from guinea pig ventricle at 100 uM.; assay type: protein assay; details: Cavia porcellus, target entry is the homologue from another species

| Structure (SMILES) | inhibition [2] [%] | inhibition [3] [%] | IC50 [5] [µM] | further results |
| --- | --- | --- | --- | --- |
| O=[N+]([O-])c1ccccc1-c1nc2ccc[nH]c-2n1 | 4 | 0 |  | inhibition [1]: 13% |
| CCCSc1ccccc1-c1nc2ccc[nH]c-2n1 | 21 | 0 |  |  |
| CNCCCOc1ccccc1-c1nc2ccc[nH]c-2n1 | 5 | 0 |  | inhibition [1]: 12% |
| CN(C)CCCOc1ccccc1-c1nc2ccc[nH]c-2n1 | 7 | 8 |  | inhibition [4]: 47% |
| CC(C)(C)Oc1ccccc1-c1nc2ccc[nH]c-2n1 | 0 | 0 |  | inhibition [1]: 29% |
| CCCNc1ccccc1-c1nc2ccc[nH]c-2n1 | 11 | 0 |  |  |
| COc1cc([S+](C)[O-])ccc1-c1nc2cccnc2[nH]1 (stereo not given) |  |  |  | inhibition [6]: 2%; ED50 [7]: 0.3 mg/kg |
| CCCCCOc1ccccc1-c1nc2cc[nH]cc-2n1 | 50 | 20 |  |  |
| CCCOc1ccccc1-c1nc2[nH]nnc2c(=O)[nH]1 | 13 | 14 |  |  |
| Cc1[nH]c(=O)c(C#N)cc1-c1ccncc1 |  |  |  | ED50 [7]: 0.037 mg/kg |
| CCCCCCOc1ccccc1-c1nc2ccc[nH]c-2n1 |  | 0 | 16 |  |
| O=C1CCC(c2ccc(-n3ccnc3)cc2)=NN1 |  |  |  | ED50 [7]: 0.05 mg/kg |
| CCCCCOc1ccccc1-c1nc2ccc[nH]c-2n1 |  | 0 | 6 |  |
| c1ccc(COc2ccccc2-c2nc3ccc[nH]c-3n2)cc1 |  | 0 | 8 |  |
| COc1ccccc1-c1nc2cc[nH]cc-2n1 | 20 | 6 |  |  |
| CCCOc1ccccc1-c1cn2cccnc2n1 | 16 | 2 |  |  |
| CC(=O)Oc1ccccc1-c1nc2ccc[nH]c-2n1 | 0 | 2 |  |  |
| Oc1ccccc1-c1nc2ccc[nH]c-2n1 | 0 | 15 |  |  |
| CC1(C)C(=O)Nc2ccc(C3=NNC(=O)CC3)cc21 [INDOLIDAN] |  |  |  | IC50 [9]: 0.08 µM; Ratio [10]: 0.01; ED50 [7]: 0.007 mg/kg |
| COc1cc([S+](C)[O-])ccc1-c1nc2cnccc2[nH]1 (stereo not given) [ISOMAZOLE] |  |  |  | inhibition [6]: 23%; IC50 [9]: 42 µM; inhibition [11]: 2%; Ratio [10]: 1.4; ED50 [7]: 0.03 mg/kg |

More lines, main results first:

| inhibition [2] [%] | inhibition [3] [%] | IC50 [5] [µM] | Structure (SMILES) | further results |
| --- | --- | --- | --- | --- |
|  | 12 | 19 | c1c[nH]c2nc(-c3ccccc3OC3CCCC3)nc-2c1 |  |
| 30 | 0 |  | OCCCOc1ccccc1-c1nc2ccc[nH]c-2n1 |  |
|  | 7 | 9 | ClCCCOc1ccccc1-c1nc2ccc[nH]c-2n1 |  |
|  | 0 | 11 | CCCOc1ccccc1-c1nc2ccc[nH]c-2n1 |  |
|  | 15 | 37 | c1c[nH]c2nc(-c3ccccc3OCC3CC3)nc-2c1 |  |
|  | 13 |  | COc1ccccc1-c1nc2ccc[nH]c-2n1 | inhibition [8]: 1% |
|  |  | 3 | CC(C)COc1ccccc1-c1nc2ccc[nH]c-2n1 |  |
|  | 0 | 6 | CCCCOc1ccccc1-c1nc2ccc[nH]c-2n1 |  |
| 23 | 15 |  | CCOc1ccccc1-c1nc2ccc[nH]c-2n1 |  |
| 14 | 2 |  | OCCOc1ccccc1-c1nc2ccc[nH]c-2n1 |  |

From ChEMBL document CHEMBL1126686 (J Med Chem, 1993)
